# Data taken from the M2OR odorant receptor database.
# Legend:
# Conditions in all cases: stereoisomer not certain
# [1] = test system: T1, O1440
# T1 sequence (whole entry): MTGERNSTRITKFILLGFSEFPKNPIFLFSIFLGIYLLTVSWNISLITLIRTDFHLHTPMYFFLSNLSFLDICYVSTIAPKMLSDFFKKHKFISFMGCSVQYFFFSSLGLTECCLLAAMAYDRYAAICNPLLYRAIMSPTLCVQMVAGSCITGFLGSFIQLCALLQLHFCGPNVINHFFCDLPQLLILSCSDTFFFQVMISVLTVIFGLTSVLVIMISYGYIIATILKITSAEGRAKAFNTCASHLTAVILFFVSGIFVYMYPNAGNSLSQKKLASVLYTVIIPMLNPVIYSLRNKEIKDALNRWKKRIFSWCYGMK
# How it was run: (§1)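 Transient luciferase assays in mammalian cell lines were common, though methods varied by source. The values come from published papers and their supplementary material, with extra details from the original authors when needed. Responsive refers to a measured signal the original authors judged statistically different from baseline, and non-responsive (inactive) to the remainder.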
# [2] = test system: T2, O14A2 I133V
# T2 sequence (whole entry): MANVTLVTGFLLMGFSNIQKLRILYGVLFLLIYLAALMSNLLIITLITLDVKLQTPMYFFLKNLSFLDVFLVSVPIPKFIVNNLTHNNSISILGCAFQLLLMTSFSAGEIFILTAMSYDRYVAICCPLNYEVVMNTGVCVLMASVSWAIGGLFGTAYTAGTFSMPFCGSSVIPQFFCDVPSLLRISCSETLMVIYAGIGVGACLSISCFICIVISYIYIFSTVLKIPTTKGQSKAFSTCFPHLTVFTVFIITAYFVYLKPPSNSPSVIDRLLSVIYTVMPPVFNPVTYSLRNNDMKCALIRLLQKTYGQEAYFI
# How it was run: as §1
# [3] = test system: T3, O14CZ
# T3 sequence (whole entry): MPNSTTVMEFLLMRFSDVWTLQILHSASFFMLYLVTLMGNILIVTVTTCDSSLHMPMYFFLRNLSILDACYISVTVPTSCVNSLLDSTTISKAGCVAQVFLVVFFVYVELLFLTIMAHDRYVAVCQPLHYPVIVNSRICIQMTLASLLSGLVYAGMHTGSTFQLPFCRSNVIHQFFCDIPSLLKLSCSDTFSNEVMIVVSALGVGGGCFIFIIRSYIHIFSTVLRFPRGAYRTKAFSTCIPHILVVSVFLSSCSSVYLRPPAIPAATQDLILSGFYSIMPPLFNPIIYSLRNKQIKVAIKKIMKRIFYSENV
# How it was run: as §1
# [4] = test system: T4, O14I1 V36A D50N Y216C
# T4 sequence (whole entry): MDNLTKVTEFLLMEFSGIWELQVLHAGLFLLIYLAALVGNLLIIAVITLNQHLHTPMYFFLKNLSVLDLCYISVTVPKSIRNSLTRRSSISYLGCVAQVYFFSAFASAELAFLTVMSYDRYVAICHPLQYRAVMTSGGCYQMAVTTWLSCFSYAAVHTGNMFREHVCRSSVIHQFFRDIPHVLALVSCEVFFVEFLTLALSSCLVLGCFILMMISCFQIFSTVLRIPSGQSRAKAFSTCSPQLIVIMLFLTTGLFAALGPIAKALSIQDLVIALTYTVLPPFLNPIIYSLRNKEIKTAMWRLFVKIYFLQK
# How it was run: as §1
# [5] = test system: T5, O14J1 N3Y
# T5 sequence (whole entry): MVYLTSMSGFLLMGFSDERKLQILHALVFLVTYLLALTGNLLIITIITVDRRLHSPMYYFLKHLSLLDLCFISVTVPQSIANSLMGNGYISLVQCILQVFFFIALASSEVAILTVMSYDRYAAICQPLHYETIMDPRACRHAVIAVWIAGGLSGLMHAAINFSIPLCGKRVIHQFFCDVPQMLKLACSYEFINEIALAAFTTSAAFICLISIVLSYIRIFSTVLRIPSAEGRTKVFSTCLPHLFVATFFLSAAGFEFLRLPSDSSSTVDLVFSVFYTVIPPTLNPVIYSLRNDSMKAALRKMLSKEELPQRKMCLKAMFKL
# How it was run: as §1
# [6] = test system: T6, O14K1 D119Y
# T6 sequence (whole entry): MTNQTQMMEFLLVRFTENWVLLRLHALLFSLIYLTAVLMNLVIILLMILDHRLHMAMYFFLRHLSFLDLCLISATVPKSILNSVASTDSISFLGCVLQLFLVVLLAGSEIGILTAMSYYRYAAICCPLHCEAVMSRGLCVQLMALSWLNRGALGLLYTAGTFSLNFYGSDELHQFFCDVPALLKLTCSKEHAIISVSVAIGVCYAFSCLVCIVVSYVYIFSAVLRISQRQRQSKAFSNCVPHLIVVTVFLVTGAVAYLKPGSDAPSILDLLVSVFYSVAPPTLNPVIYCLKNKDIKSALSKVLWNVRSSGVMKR
# How it was run: as §1
# [7] = test system: T7, O2A25
# T7 sequence (whole entry): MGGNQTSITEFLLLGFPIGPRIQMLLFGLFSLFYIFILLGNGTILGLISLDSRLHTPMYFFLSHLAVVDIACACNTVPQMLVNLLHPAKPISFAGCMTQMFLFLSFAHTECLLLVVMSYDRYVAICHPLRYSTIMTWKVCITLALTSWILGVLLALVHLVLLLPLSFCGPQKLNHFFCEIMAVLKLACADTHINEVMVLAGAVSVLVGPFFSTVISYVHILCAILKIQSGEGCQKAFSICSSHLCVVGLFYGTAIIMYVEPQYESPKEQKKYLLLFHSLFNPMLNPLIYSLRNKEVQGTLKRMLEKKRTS
# How it was run: as §1
# [8] = test system: T8, O2AE1
# T8 sequence (whole entry): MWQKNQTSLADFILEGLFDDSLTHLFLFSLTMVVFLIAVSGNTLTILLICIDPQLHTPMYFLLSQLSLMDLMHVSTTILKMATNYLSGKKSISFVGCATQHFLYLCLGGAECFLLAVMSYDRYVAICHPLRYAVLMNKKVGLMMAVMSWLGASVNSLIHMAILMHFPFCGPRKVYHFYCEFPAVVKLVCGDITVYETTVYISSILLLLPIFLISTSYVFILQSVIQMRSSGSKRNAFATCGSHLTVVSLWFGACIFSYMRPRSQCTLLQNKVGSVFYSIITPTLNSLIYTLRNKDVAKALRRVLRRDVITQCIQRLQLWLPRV
# How it was run: as §1
# [9] = test system: T9, O2AJ1
# T9 sequence (whole entry): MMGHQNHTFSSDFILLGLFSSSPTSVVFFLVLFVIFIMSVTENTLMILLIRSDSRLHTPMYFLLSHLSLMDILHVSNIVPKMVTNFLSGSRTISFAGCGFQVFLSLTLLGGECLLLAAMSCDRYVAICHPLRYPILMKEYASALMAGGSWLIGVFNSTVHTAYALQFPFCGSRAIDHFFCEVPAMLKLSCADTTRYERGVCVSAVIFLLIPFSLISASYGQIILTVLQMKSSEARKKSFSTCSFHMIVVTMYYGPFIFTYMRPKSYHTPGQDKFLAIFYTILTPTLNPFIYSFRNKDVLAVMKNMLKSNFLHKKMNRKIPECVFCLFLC
# How it was run: as §1
# [10] = test system: T10, O2AK2 S99N
# T10 sequence (whole entry): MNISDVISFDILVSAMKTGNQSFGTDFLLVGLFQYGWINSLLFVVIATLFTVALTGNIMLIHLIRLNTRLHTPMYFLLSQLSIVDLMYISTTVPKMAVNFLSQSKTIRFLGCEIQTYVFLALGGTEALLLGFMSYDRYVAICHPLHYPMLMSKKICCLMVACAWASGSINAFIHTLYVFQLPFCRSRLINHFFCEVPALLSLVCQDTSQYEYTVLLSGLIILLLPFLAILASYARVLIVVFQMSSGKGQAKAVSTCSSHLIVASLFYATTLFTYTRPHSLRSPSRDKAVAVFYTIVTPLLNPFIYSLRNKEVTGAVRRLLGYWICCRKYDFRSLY
# How it was run: as §1
# 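Note: active if original authors judged signal statistically different from baseline.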
smiles,measurement,setting,value
O=C1CCCCCCCCCCCCCC1,odorant receptor agonist call,[1],active
O=C1CCCC=CCCCCCCCCCC1,odorant receptor agonist call,[1],active
CCCC(S)CCOC(C)=O (stereo not given),odorant receptor agonist call,[2],inactive
same,odorant receptor agonist call,[3],inactive
same,odorant receptor agonist call,[4],inactive
same,odorant receptor agonist call,[5],inactive
same,odorant receptor agonist call,[6],inactive
same,odorant receptor agonist call,[7],inactive
same,odorant receptor agonist call,[8],inactive
same,odorant receptor agonist call,[9],inactive
same,odorant receptor agonist call,[10],inactive
O=C1CCCCCCCCCC1,odorant receptor agonist call,[1],inactive
O=C1CCCCCCC=CCCCCCCC1,odorant receptor agonist call,[1],active
CCCCCCCC(=O)CCCCCCC,odorant receptor agonist call,[1],inactive
CC1C(C)(C)C2=C(C(=O)CCC2)C1(C)C (stereo not given),odorant receptor agonist call,[1],active
O=C1CCCCCC=CCCCCCCCCO1,odorant receptor agonist call,[1],active
CCC1OC(=O)C(O)=C1C (stereo not given),odorant receptor agonist call,[2],inactive
same,odorant receptor agonist call,[3],inactive
same,odorant receptor agonist call,[4],inactive
same,odorant receptor agonist call,[5],inactive
same,odorant receptor agonist call,[6],inactive
same,odorant receptor agonist call,[7],inactive
same,odorant receptor agonist call,[8],inactive
same,odorant receptor agonist call,[9],inactive
same,odorant receptor agonist call,[10],inactive
CCCCCCCCCCCCCC(C)=O,odorant receptor agonist call,[1],active
CCCCCCC=CCCC=O,odorant receptor agonist call,[2],inactive
same,odorant receptor agonist call,[3],inactive
same,odorant receptor agonist call,[4],inactive
same,odorant receptor agonist call,[5],inactive
same,odorant receptor agonist call,[6],inactive
same,odorant receptor agonist call,[7],inactive
same,odorant receptor agonist call,[8],inactive
same,odorant receptor agonist call,[10],inactive
c1ccc2ncccc2c1,odorant receptor agonist call,[7],active
CC1=NC(C)C(C)S1 (stereo not given),odorant receptor agonist call,[2],inactive
same,odorant receptor agonist call,[3],inactive
same,odorant receptor agonist call,[4],inactive
same,odorant receptor agonist call,[5],inactive
same,odorant receptor agonist call,[6],inactive
same,odorant receptor agonist call,[7],inactive
same,odorant receptor agonist call,[8],inactive
same,odorant receptor agonist call,[9],inactive
same,odorant receptor agonist call,[10],inactive
CC1CCCCCCCCCCCC(=O)C1 (stereo not given),odorant receptor agonist call,[1],active
CC(=O)c1c(C)c([N+](=O)[O-])c(C(C)(C)C)c([N+](=O)[O-])c1C,odorant receptor agonist call,[1],active
OC1CCCCCCCCCCCCCC1,odorant receptor agonist call,[1],active
CC1CC=CCCCCCCCCC(=O)C1 (stereo not given),odorant receptor agonist call,[1],active
O=C1CCCCCCCCC1,odorant receptor agonist call,[1],inactive
CC1CCCCCCCCCCCCC(=O)C1 (stereo not given),odorant receptor agonist call,[1],active
CC1=C(O)C(=O)C(C)O1 (stereo not given),odorant receptor agonist call,[2],inactive
same,odorant receptor agonist call,[3],inactive
same,odorant receptor agonist call,[4],inactive
same,odorant receptor agonist call,[5],inactive
same,odorant receptor agonist call,[6],inactive
same,odorant receptor agonist call,[7],inactive
same,odorant receptor agonist call,[8],inactive
same,odorant receptor agonist call,[9],inactive
same,odorant receptor agonist call,[10],inactive
CC1CC=CCCCCCCCCCC(=O)C1 (stereo not given),odorant receptor agonist call,[1],active
